Hit rate of the full screen: of about 360,000 compounds, about 5,400 (1.5%) were called active.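 The calls were made as follows: active = inhibition above a per-plate cutoff, the mean inhibition of test compounds on that plate plus 3 SD (cut at about 49% in these data); inactive = the rest.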 Only a selection was taken, and actives are over-represented in it overall.

This note sets out measurements from PubChem BioAssay AID624466 (The Scripps Research Institute Molecular Screening Center, 2012).

Sequence of Trace amine-associated receptor 1 (Homo sapiens) (Q96RJ0 whole entry, looked up): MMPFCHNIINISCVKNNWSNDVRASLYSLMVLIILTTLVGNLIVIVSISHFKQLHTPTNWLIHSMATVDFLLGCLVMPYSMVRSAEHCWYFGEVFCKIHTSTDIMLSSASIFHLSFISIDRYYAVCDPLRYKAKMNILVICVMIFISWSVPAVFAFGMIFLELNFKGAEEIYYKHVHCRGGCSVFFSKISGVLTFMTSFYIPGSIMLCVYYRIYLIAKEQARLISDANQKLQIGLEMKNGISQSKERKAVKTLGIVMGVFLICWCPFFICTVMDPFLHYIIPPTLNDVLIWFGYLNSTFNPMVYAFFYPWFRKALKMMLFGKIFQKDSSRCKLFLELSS

This experiment addresses Trace amine-associated receptor 1 (Homo sapiens) (UniProt Q96RJ0). The experiment in a line: human TAAR1 antagonists, primary screen, Fluo-8 calcium fluorescence, CHO RD-HGA16 cells (AID 624466).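 Also: 0% = DMSO plus EC80 beta-PEA response and 100% = DMSO alone without agonist.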 The note with it: CHO RD-HGA16 TAAR1, Fluo-8 calcium fluorescence, antagonist; at 3 µM; hits give high values. Summed up:
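test system = CHO RD-HGA16 cells bearing hTAAR1 | replication = singlicate | controls = DMSO-only wells and EC80 β-PEA-stimulated wells | reagent = EC80 β-phenethylamine stimulus | read-out basis = percent inhibition of PEA-evoked calcium signal, max/basal emission ratio | schedule = seeding 17-24 h prior, 75-min 37 °C, 30-min RT dye loading | signal = kinetic Fluo-8 calcium fluorescence measurement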
With `CC(C)n1ncc2c(C(=O)NCc3ccccc3CN(C)C)cc(C3CC3)nc21`, the inhibition is -19.6% (inactive).
As for `COC(=O)[C@@]12C[C@@H](CC(=O)NCc3cccc(C(F)(F)F)c3)C(=O)N(Cc3ccco3)C1=CCC(C)(C)C2`, the inhibition was -43.8% (inactive).
Consider `CC(NCC(=O)Nc1cc(Cl)cc(Cl)c1)c1ccccc1` (centres undefined), for which the inhibition was 3.33% (inactive).
Regarding `Cc1cc(Cl)ccc1OCCCC(=O)NCc1ccncc1`, the inhibition is 3.15% (inactive).
The value for `COc1ccc(-c2ccc(CN3C(CC(C)C)C(=O)N(Cc4cn(CC5CCCCC5)nn4)CCS3(=O)=O)cc2)cn1` (centres undefined) was -9.27% (inactive); that for `O=C1NC[C@H](CCCCN2C[C@H](Cc3ccc(O)cc3)N(CC3CCCCC3)C(=O)C2=O)N(CCc2ccccc2)C1=O` was 7.35% (inactive); that for `C[C@H](O)[C@@H]1CN2CCc3ccc(-c4ccc5c(c4)OCO5)cc3[C@@H]2C[C@@H]1N(C)C(=O)C1CCCCC1` was -24.1% (inactive).
For `CCOc1ccccc1CN1CCN(C2CCC2)CC1CCO` (centres undefined), the inhibition was 6.95% (inactive).
Under `O=C(Nc1ccccc1N1CCOCC1)c1ccc(OCc2cscn2)cc1` stands 29.3% (inactive); under `NS(=O)(=O)c1ccc(NC(=O)COC(=O)c2c3c(nc4ccccc24)/C(=C\c2ccc4c(c2)OCO4)CCC3)cc1`, 6.15% (inactive).
For `Cc1cccc(NC(=O)c2nc[nH]c2C(=O)NCC(=O)OCc2ccccc2)c1`, the inhibition was 64% (active).
With `O=C(Nc1ccc(S(=O)(=O)N2CCOCC2)cc1)C1CCN(S(=O)(=O)c2ccc(Cl)cc2)CC1`, the inhibition is 8.67% (inactive).
Under `CCOC(=O)N(Cc1ccccc1)C1CC1` stands 2.44% (inactive); under `O=[N+]([O-])c1ccc(N/N=C/c2ccccc2)cc1`, 61.6% (active); under `O=C(/C=C(O)/C=C/c1ccc(O)cc1)/C=C/c1ccc(O)cc1`, 68.2% (active).
Turning to `COc1ccc(CC(N)c2csc(NC(=O)NC(c3ccccc3)c3ccccc3)n2)cc1` (centres undefined), the inhibition was 12.4% (inactive).
Take `COC(=O)[C@]12C[C@H](CC(=O)NCCC(C)C)C(=O)N(CCc3ccc(OC)c(OC)c3)C1=C[C@H](C(C)(C)C)O[C@@H]2C`: the inhibition is -15.9% (inactive).
In the case of `OC(c1cc(Cl)cc(Cl)c1)c1ncc(-c2ccccc2C(F)(F)F)[nH]1` (centres undefined), the inhibition was 11.8% (inactive).
For `COc1ccc(S(=O)(=O)N2CCCC(C(=O)Nc3ccc(NC(=O)c4ccccn4)cc3)C2)cc1` (centres undefined), the inhibition is 63% (active).
Under `COc1ccccc1C(=O)Nc1ccc(Nc2ccccc2)cc1` stands 1.01% (inactive); under `CCNS(=O)(=O)c1ccc(CCC(=O)N2CCN(c3ccc(OC)cc3)CC2)cc1`, 8.27% (inactive); under `COc1ccc(CNC(=O)COc2cccnc2[N+](=O)[O-])cc1`, -4.68% (inactive).
With `Cc1cccc(N(C)C(=O)CN2C(=O)COc3ccc(S(=O)(=O)N4CCCCCC4)cc32)c1`, the inhibition was 28.5% (inactive).
`CC(C)N(Cc1ccccc1)C(=O)COC(=O)c1cnccn1`: the inhibition was -3.08% (inactive).
In the case of `CC(C)c1cc(Cn2c3ccccc3c(=O)n2C(C)Cn2cc(C3CC3)nn2)on1` (centres undefined), the inhibition was -16% (inactive).
For the compound `COc1ccc(-c2cc(C(=O)Nc3ccccc3O)c3ccccc3n2)cc1`, the inhibition was 86.9% (active).
`Cc1cc(OCC(=O)NC2CCN(C)CC2)ccc1[N+](=O)[O-]`: the inhibition is -21.6% (inactive).
On to `CN1C(=O)C2CC(O)C(SC3CC4C(=O)N(C)C(=O)C4CC3O)CC2C1=O` (centres undefined), for which the inhibition was 2.98% (inactive).
The value for `NC(=O)c1nsc(C(=O)N(CC(=O)NCc2ccc(F)cc2)Cc2ccco2)c1N` was 10.2% (inactive).
Under `CN(CCc1ccccn1)C1CCCN(S(=O)(=O)c2ccccc2Cl)C1` (centres undefined) stands -19.7% (inactive); under `Cc1ccc(SCc2c(C(=O)N/N=C/c3cccnc3)nnn2-c2nonc2N)cc1`, 63.7% (active); under `CN(CC(=O)Nc1ccccc1Cl)C(=O)c1ccccc1SCC(=O)N1CCCC1`, -6.53% (inactive).
Turning to `O=C1CCN(Cc2ccccc2)CCN1[C@H](CSc1ccccc1)c1ccccc1`, the inhibition is 15.6% (inactive).
With `CCS(=O)(=O)Nc1ccc(C2=NN(C(C)=O)C(c3cccs3)C2)cc1` (centres undefined), the inhibition is 6.89% (inactive).
Regarding `CC(=O)N1CCc2cc(S(=O)(=O)NC3CCCCC3)ccc21`, the inhibition was 6.97% (inactive).
Consider `CCOc1ccc(N(CC(=O)OC)S(=O)(=O)c2c(C)noc2C)cc1`, for which the inhibition is 1.95% (inactive).
In the case of `CCc1ccc(S(=O)(=O)Nc2cc3c(cc2N2CCCCC2)n(C)c(=O)c(=O)n3C)cc1`, the inhibition was -20.8% (inactive).
The value for `NNC(=O)CNC(c1ccccc1)c1cc(Cl)ccc1NC(=O)c1ccccc1` (centres undefined) was 80% (active); that for `CCN(CCCNC(=O)c1ccc2c(c1)NC(=O)CN2C)c1cccc(C)c1` was -2.86% (inactive).
The value for `COc1ccc(CNC(=O)[C@H](Cc2c[nH]c3ccccc23)NC(C)=O)cc1OC` was -1.22% (inactive); that for `COc1ccc(Cl)cc1NC(=O)CN(C)C(=O)c1ccc2n[nH]nc2c1` was -6.92% (inactive); that for `O=C(NCc1cccc(Cl)c1)C1CCN(c2nnc(N3CCCC3=O)s2)CC1` was 1.44% (inactive).
With `COc1cccc(CNc2nc(NCc3ccccc3OC)nc3ccsc23)c1`, the inhibition was 36.8% (inactive).
`O=C(N[C@H](C(=O)N1CCC[C@H]1C(=O)NCCc1ccccc1Cl)c1ccccc1)c1ccccc1`: the inhibition is 56.7% (active).
`O=C(Nc1ccc(-c2nnc(-c3ccccc3)o2)cc1)c1ccc(Br)o1`: the inhibition is 71% (active).
Take `O=C(Cn1c(N2CCN(C/C=C/c3ccccc3)CC2)nc2ccccc21)c1ccccc1`: the inhibition was 10.7% (inactive).
Turning to `CC(C)[C@@H](C)/C=C/[C@@H](C)[C@H]1CC[C@@H]2[C@]1(C)CCC1[C@]23C=C[C@]2(C[C@@H](O)CC[C@]12C)N(c1ccc([N+](=O)[O-])cn1)O3` (some centres undefined), the inhibition was -12% (inactive).
Consider `C=CCN1C(=O)C2(OCCCO2)c2cccc(Cl)c21`, for which the inhibition was 3.13% (inactive).
Regarding `CCCNC(=O)C[C@@H]1CC[C@@H]2[C@H](COC[C@H](O)CN2C(=O)c2cc(Cl)cc(Cl)c2)O1`, the inhibition was -27.3% (inactive).
As to `Cn1c(C(=O)N2CCC(C(N)=O)CC2)cc2c(=O)n(C)c3ccccc3c21`, the inhibition is -11.2% (inactive).
The value for `COCCNC(=S)Nc1cc(S(=O)(=O)N2CCOCC2)ccc1N1CCCCC1` was -23.6% (inactive); that for `Cn1cnc2c1c(=O)n(Cc1c(Cl)cccc1Cl)c(=O)n2C` was -4.09% (inactive).
For the compound `COc1cccc(NC(=O)Nc2ccc(F)cc2)c1`, the inhibition is 14.5% (inactive).
As to `O=C(NCc1ccccc1)[C@@H]1CCCN1C(=O)[C@H]1CCCN1C(=O)c1cccc(Cl)c1`, the inhibition is -3.29% (inactive).
The value for `CC1(C)OC(=O)C2=C(C[C@@H](C3CCCCC3)O[C@@H]2c2ccc(Cl)cc2)O1` was -31% (inactive); that for `O=C(COC(=O)C12CC3CC(CC(O)(C3)C1)C2)NC12CC3CC(CC(C3)C1)C2` was -12.3% (inactive); that for `O=C(NCCN1CCOCC1)C1CCN(S(=O)(=O)c2ccccc2)CC1` was 1.73% (inactive).
Take `N#Cc1ccc(C(c2nnnn2CCc2ccccc2)N2CCCCCC2)cc1` (centres undefined): the inhibition was 19.8% (inactive).
As for `CC(C)Oc1cc(F)ccc1-c1cc(C(=O)Nc2cccc(Cl)c2)[nH]n1`, the inhibition was 42.5% (inactive).
`CN[C@H]1C[C@H]2c3[nH]c4c(-c5ccccc5)cccc4c3CCN2C(=O)[C@H]1[C@H](C)O`: the inhibition is 15.3% (inactive).
On to `Cc1ccc(Cc2c(-c3ccc(Cl)cc3)nc3c4ccccc4ccn23)cc1`, for which the inhibition is -7.64% (inactive).
With `Cc1nn2c(NCCN(C)C)c3c(nc2c1-c1ccccc1)CCC3`, the inhibition was -32.4% (inactive).
With `Cc1cccc(NC(=O)c2ccc(S(=O)(=O)N(C)c3ccccc3)cc2)n1`, the inhibition was 27.4% (inactive).
On to `C=CC[C@@H](CC(=O)N[C@H](CO)Cc1ccccc1)C(=O)N[C@@H](COC(=O)[C@@H](CC=C)Cc1ccc(F)cc1)Cc1c[nH]c2ccccc12`, for which the inhibition was 9.92% (inactive).
In the case of `COC(=O)[C@@]12C[C@@H](CC(=O)NCCCCc3ccccc3)C(=O)N(Cc3ccccc3)C1=CCC(C)(C)C2`, the inhibition was 1.67% (inactive).
On to `Cc1ccc(SCC(=O)c2cc(C)c(OC(=S)N(C)C)c(C)c2)cc1`, for which the inhibition was 57% (active).
With `COc1ccc(OC)c(CN2C(=O)CCC2(C)c2nnnn2Cc2ccccc2)c1` (centres undefined), the inhibition is -20.4% (inactive).
For `CN(CC(=O)Nc1c(Cl)cccc1Cl)C(=O)CNC(=O)C1CCCCC1`, the inhibition is -8.13% (inactive).
The value for `Cn1c(=O)n(C)c(=O)n(CC(=O)N2CCCCC2)c1=O` was -10.7% (inactive); that for `Cc1ccc(S(=O)(=O)N2CCC(=O)N([C@H](COCc3ccccc3)C(C)C)CC2)cc1` was 1.41% (inactive); that for `CC(C)N1C(=O)c2ccccc2NC(=O)C1C(=O)NCc1cccs1` (centres undefined) was -8.37% (inactive).
As to `CCCCNc1c(-c2cccc(Sc3ccc(OC)cc3)c2)nc2ccccn12`, the inhibition was 87.9% (active).
With `Cn1c(=O)c2c(ncn2CC(=O)N/N=C/c2cn[nH]c2-c2ccc(F)cc2)n(C)c1=O`, the inhibition was 2.24% (inactive).
Regarding `CC(C)c1cccc(-c2csc(C(O)c3ccccc3)n2)c1` (centres undefined), the inhibition is 17.5% (inactive).
As for `CC(=O)Oc1ccc(Cn2c(C)c(C(=O)NCc3ccc(C#N)cc3)sc2=O)cc1`, the inhibition is 85.1% (active).
Turning to `CSC(=S)N/N=C/c1c[nH]c2ccccc12`, the inhibition was 88.6% (active).
On to `C=CCC[C@H](Cc1ccc(F)cc1)C(=O)OC[C@H](C)NC(=O)[C@H](CC=C)CC(=O)N(CCO)Cc1ccccc1`, for which the inhibition is 55.4% (active).
In the case of `CCC(C(=O)NCc1ccccc1)n1c(Cc2cc(F)cc(F)c2)nc2ccccc21` (centres undefined), the inhibition is -4.56% (inactive).
Take `CSc1ccc(C#N)cc1NC(=O)c1ccc(Cl)cc1`: the inhibition was -1.99% (inactive).
The value for `CCOc1ccccc1NC(=S)NC(=O)CCc1ccccc1` was -0.27% (inactive).
On to `O=S(=O)(NCc1ccco1)c1cnc(Cl)c(Cl)c1`, for which the inhibition is -4.49% (inactive).
Turning to `Cc1onc(-c2c(F)cccc2Cl)c1C(=O)Nc1cccc(S(=O)(=O)N2CCCCC2)c1`, the inhibition is 60.4% (active).
Under `COc1ccc(C(=O)C(OP(=O)(OC)OC)c2ccccc2OC)cc1` (centres undefined) stands -8.05% (inactive); under `COC(=O)C1=C(C)N(Cc2cccc(C(F)(F)F)c2)C(=NCc2cccc(C(F)(F)F)c2)NC1c1ccccc1C(F)(F)F` (centres undefined), -30.9% (inactive).

Broadly, the inhibition is the relative decrease from the control value, in per cent.
